Only some compounds are listed: those with a hit (about 4.9% of all), similar ones and a draw of the others.
CHT inh = inhibits the human high affinity choline transporter. actives 0.86% (n = 310,000). CHT-expressing cells, membrane potential dye, choline response; hits give low values. B-score at 10 µM. AID 488975. Q9GZV3;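 active = B-score over 3 SD under the library average, and starting fluorescence ratio not unusually high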;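 note: choline stimulus applied at its EC90 after an EC20 pre-addition; B-score computed on integrated fluorescence ratio after choline addition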
HSF1 inh = HSF1 inhibition; AID 2098; NIH3T3-HGL HSE-luciferase, MG132-induced, luminescence 8 h; hits give low values; activity change, negative = inhibition, % at 7.5 µM (by protocol); actives 0.77% (n = 300,000);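 active = more than half of replicate wells show activity change below -50%, luminescence cut by over half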;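 note: luciferase reports HSF-1 transcriptional activity via heat shock element; 0% = median of DMSO wells and -100% = zero luminescence signal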
Hep lipid drop = modulators of hepatic lipid droplet formation; AML12 mouse hepatocytes, oleate lipid droplets, BODIPY imaging; inhibition, % at 6.5 µM; actives 0.4% (n = 240,000); AID 1656;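 active = lipid droplet intensity inhibited by at least 50%, with more than 500 cells counted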
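Material – mouse AML12 hepatocyte cell line, fixed after treatment · Compound dosing – one dose, 6.5 µM compound · Times – compound with oleate, overnight · Measured by – Image-based BODIPY and DAPI two-channel analysis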
HSF-1 act = increases HSF-1 driven luciferase reporter signal | actives 1.7% (n = 300,000) | AID 504408 | activation, % at 9 µM | NIH3T3-HGL HSF-1 luciferase reporter, MG132, 8 h; 100% = twice DMSO control signal;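 active = mean replicate activation of at least 50% with a set share of replicates each reaching 50%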;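 note: 0% = median of the neutral control wells and 100% = twice that signal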
PHOSPHO1 block = blocks human PHOSPHO1 phosphatase activity; actives 1.1% (n = 290,000); inhibition, % at 13.3 µM; recombinant PHOSPHO1, absorbance phosphatase assay; AID 1565; in the data active = inhibition above about 60%
Target sequence (Q8TCT1 whole entry, looked up): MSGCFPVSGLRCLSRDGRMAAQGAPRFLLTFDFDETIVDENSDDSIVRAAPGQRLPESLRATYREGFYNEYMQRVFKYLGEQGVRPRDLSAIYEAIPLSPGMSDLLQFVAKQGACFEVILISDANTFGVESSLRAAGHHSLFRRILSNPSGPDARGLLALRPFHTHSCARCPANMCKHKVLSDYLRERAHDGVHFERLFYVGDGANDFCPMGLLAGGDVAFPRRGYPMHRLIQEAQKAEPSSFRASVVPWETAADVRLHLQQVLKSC
CHT allo act = human CHT allosteric activation; CHT-expressing cells, membrane potential dye, choline EC20; hits give high values; LV-AA mutant CHT in HEK293 cells; B-score at 10 µM; actives 0.49% (n = 310,000);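 active = initial fluorescence not abnormally high and integrated response B-score, plate-corrected, over 3 SD above library mean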
* hit, by the source's call; i = inactive; . = no result shown.

SMILES	CHT inh	HSF1 inh	Hep lipid drop	HSF-1 act	PHOSPHO1 block	CHT allo act
Fc1cccc(CNCc2ccc3c(c2)OCO3)c1	i	5	-12	-7	14	i
CN1CCN(CCCNC(=O)c2cn(C3CCCCC3)c(=O)c3c2c2ccccc2n3C)CC1	-5*	-3	15	-13	5	i
S=C(NCc1ccco1)Nc1ccc(Oc2ccc(Cl)cc2)cc1	i	15	14	34	21	i
CCN(CC)c1ccc(/C=N/NC(=O)OC(C)(C)C)cc1	i	20	12	60*	8	i
O=C(NC1CCCCC1)C(c1ccccc1)N(C(=O)c1cccs1)c1ccc2c(c1)OCO2 (configuration not stated)	i	4	.	-9	13	i
CCc1nn(CC(=O)NC(C)CCc2ccccc2)c(=O)c2cc3occc3n12 (configuration not stated)	i	-5	10	-5	59	i
O=C(Nc1cccn(Cc2ccc(F)cc2)c1=O)NC1CCCCC1	i	2	.	11	5	i
Cn1c(CCN2CCCCC2)nc2cc(NC(=O)COc3ccccc3)ccc21	i	54	14	58*	22	i
Nc1c(C(=O)N/N=C/c2ccccc2)cnn1-c1ccccc1	i	9	-2	21	17	i
COC(=O)c1nc(NC(=O)c2cc(OC)c(OC)c(OC)c2)n[nH]1	i	-7	1	1	32	i
Cc1ccc(C(=O)N/C(=C\c2ccc(-c3ccc(Br)cc3)o2)C(=O)NCCCN(C)C)cc1	i	-97*	-11	-98	-2	i
Cn1c(NC(=S)Nc2ccccc2)nc2ccccc21	i	40	0	77*	-12	i
Cn1c(=S)[nH]c2ccccc21	i	.	-1	.	74*	i
C/C(=N\Nc1ccccn1)c1ccc(N2CCOCC2)cc1	i	-4	0	7	25	i
CCCn1c(SCC(=O)Nc2nnc(CC)s2)nnc1-c1ccncc1	i	-3	2	6	41	i
CCCCCOC(=O)C1=C(C)NC(=O)NC1c1ccc2c(c1)OCO2 (configuration not stated)	i	2	-4	19	-6	i
COC(=O)c1ccccc1NC(=O)Cn1nnc(-c2ccc(OC)cc2)n1	i	6	-22	-6	6	i
Cc1ccc(/C=N/Nc2cccc3cccnc23)c(O)c1	i	39	.	68*	98*	i
COCCn1c(N)c(N(Cc2ccccc2)C(=O)COc2ccc(F)cc2Cl)c(=O)[nH]c1=O	i	2	.	4	.	i
COc1ccccc1-c1nn2c(C3COc4ccccc4O3)nnc2s1 (configuration not stated)	i	-8	.	-2	92*	i
CCn1c(SCC(=O)Nc2ccc(N(C)C)cc2)nnc1-c1cccc(C)c1	i	-76*	.	-80	79*	i
CC(C)(C)NC(=O)NC(=O)CSc1n[nH]c(-c2ccccc2Br)n1	i	-8	4	0	63*	i
Cc1cc(C)n(Cc2n[nH]c(=S)n2Cc2ccccc2)n1	i	-4	.	-5	90*	i
c1ccc(OCCSc2nnnn2-c2ccccc2)cc1	i	46	.	69*	-7	i
CCn1c(SCC(=O)N2CC(C)OC(C)C2)nc2c([nH]c3ccccc32)c1=O (configuration not stated)	i	-1	-27	2	8	i
OC12CCCCC1C(c1ccc3c(c1)OCO3)N(Cc1ccc(F)cc1)CC2 (configuration not stated)	i	23	.	54*	-26	i
COc1ccc(-c2cc3nc4n(c(=O)c3s2)CCC4)cc1	i	-5	18	14	-8	i
CCN(CC)C(=O)c1sc2nc(N3CCOCC3)c3c(c2c1N)CCCC3	i	1	7	-1	80*	i

Screening data (PubChem BioAssay)
